# Bioassay records from PubChem.
# Yeast lifespan up: extends the lifespan of yeast; S. cerevisiae growth with nicotinamide, OD615; deaD strain in restrictive glucose medium; inhibition of the nicotinamide effect, % at 10 µM; hit rate 0.68% among 130,000; AID 775;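 active means inhibition above a set limit, placed 3 SD over the median of all compounds, cut at about 26% in these data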;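 further: 0% = nicotinamide-treated wells and 100% = cells grown without nicotinamide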
#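 assay system = DeaD-strain S. cerevisiae | buffer or medium = restrictive glucose medium | reagent = 1.5 mM nicotinamide | compound = 10 µM single point, 0.25% DMSO | incubation = 48 h compound exposure at 30 °C, humidified | signal = OD615 measurement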
# PostGolgi ctrl: yeast control strain growth, post-Golgi counter-screen. efflux-deficient yeast background strain, growth absorbance A615, 16 h. inhibition, % at 10 µM. hit rate 5% among 98,000. AID 738
# BB579 growth dn: chemicals that inhibit yeast BB579 growth in restrictive medium (lifespan-shortening candidates) | hit rate 0.51% among 140,000 | S. cerevisiae BB579 growth, OD615, 48 h | inhibition, % at 10 µM;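 active means inhibition above a set limit, 3 SD over the mean compound inhibition, cut at about 44% in these data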
#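 Assay system: S. cerevisiae DeaD strain BB579 yeast. Medium: CSMM-D restrictive synthetic medium containing dextrose (glucose). Times: 4 h cell preincubation, 48 h compound exposure, 30 °C humidified. Signal: OD615 turbidity measurement. Benchmarks: positive control amphotericin B 10 µg/mL.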
# PostGolgi yeast: growth inhibition of a yeast mutant, post-Golgi transport screen; post-Golgi transport phenotypic cell assay; inhibition, % at 10 µM; hit rate 0.9% among 98,000;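 further: yeast cells grown in 1536-well plates; yeast grown about 18 h at 30C before absorbance read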
# * marks the source's active call; other numbers are inactive results; · = no result shown. The sample as a whole holds a higher share of hits than the screen did. Unless noted, no stated cut-off is given here; in the data, active means inhibition above about 30%; inactive means the rest.
SMILES,Yeast lifespan up,PostGolgi ctrl,BB579 growth dn,PostGolgi yeast
Cc1ccc(NC(=O)c2ccc3ccccc3n2)nc1,-6.3,34.0*,38.6,-5.3
CCOC(=O)N1CCC2(CC1)C(C#N)=C(N)Oc1c2c(C)nn1-c1cccc(Cl)c1,52.5,31.1*,-75.1,-6.6
CC1=C(C(=O)Nc2ccccc2)C(c2ccc(C)cc2)N=C(Nc2nc3ccccc3o2)N1 (configuration not stated),-11.2,12.3,-52.2,13.2
O=C(CSc1nnc2c3ccccc3c3ccccc3c2n1)Nc1ccccc1,-0.9,45.0*,-59.2,-9.2
CC(C)NC(=O)CCNC(=O)c1ccc(F)cc1,-5.3,-7.7,-38.3,-5.7
Nc1nc2ccc(C(=O)Nc3ccccc3)cc2s1,-12.5,3.0,-0.9,18.0
COc1ccc(-c2[nH]ncc2-c2ccc(Cl)cc2)c(O)c1,-36.9,49.1*,73.4*,14.8
O=C(Oc1c(Cl)cc(Cl)c2cccnc12)N1CCCCC1,-6.6,42.8*,-52.6,-0.5
c1cnc(Oc2ccc(-c3nnco3)cc2)cn1,-9.2,-3.6,-51.0,6.2
O=C(Nc1ccncc1)c1ccccc1F,-16.4,42.4*,-61.5,-7.4
Cc1nc(Cl)c(C(=O)NC(=O)Nc2cccc(C(F)(F)F)c2)c(C)c1[N+](=O)[O-],·,·,-38.1,·
CC1=NOC(=O)/C1=C/c1ccc(-c2ccc(Cl)cc2)o1,-7.2,-0.1,92.5*,-0.2
CC1=C/C(=N\OS(=O)(=O)c2ccccc2)C(C)=CC1=O,-19.4,48.5*,99.6*,35.6*
CCCC(=O)NC(=S)Nc1ccc(NC(=O)C(C)C)c(OC)c1,-5.9,·,-2.9,·
O=C(N/N=C/c1cc(Br)ccc1O)C(c1ccncc1)N1CCOCC1 (configuration not stated),35.2*,·,-5.6,·
CC1CCN(c2nc3c(c(=O)[nH]c(=O)n3C)n2Cc2ccccc2Cl)CC1,-5.9,39.6*,3.3,-0.7
O=C(CSCC(=O)N1CCCCC1)Nc1nc(-c2ccc(Cl)s2)cs1,-7.0,71.6*,1.8,32.2*
CCCCCSc1nc2c(c(=O)[nH]c(=O)n2C)n1C,58.2*,-1.4,12.7,8.2
CCCC(=O)Nc1ccc(Cl)c(NC(=O)c2cccnc2Cl)c1,-14.0,3.2,2.7,44.7*
Cc1ccc(-c2nnc(Sc3nc4ccccc4o3)c3ccccc23)cc1,-3.4,64.1*,-17.5,-22.4
CNc1cccccc1=S,-6.2,2.0,-27.7,-8.8
COc1ccc(N2CCN(C(c3ccccc3)c3nnnn3Cc3ccc(F)cc3)CC2)cc1 (configuration not stated),-3.2,34.1*,-6.2,-1.9
Cc1nccc(-c2ccc(-n3cnc4ccccc43)cc2)n1,-15.1,-2.9,-66.3,-9.5
O=C(Nc1ccccc1)Nc1cccc(Cl)c1Cl,-4.4,·,-19.0,·
Cc1ccc(N2CN(Cc3ccco3)CNC2=S)c(C)c1,2.8,·,-45.6,·
SMILES,Yeast lifespan up,PostGolgi ctrl,BB579 growth dn,PostGolgi yeast
CCOc1cc(C(=S)N2CCOCC2)ccc1OS(=O)(=O)c1ccccc1[N+](=O)[O-],0.2,·,-20.6,·
Cc1ccccc1NC(=O)CSc1nc(N2CCCCC2)nc(N2CCCCC2)n1,-8.4,5.0,-16.3,16.7
Cc1ccc(N2C(=O)C(O)(C(F)(F)F)C3=C2CC(C)(C)CC3=O)cc1C (configuration not stated),-19.0,-7.3,-1.6,0.0
CCn1c2ccccc2c2cc(/C(C)=N/O)ccc21,-17.0,65.3*,-22.8,3.8
CC(c1ccco1)N(C(=O)c1ccccc1NS(=O)(=O)c1cc([N+](=O)[O-])ccc1Cl)c1ccccn1 (configuration not stated),59.0*,·,-29.0,·
CCN(CC)CC#CCC(C)(c1ccccc1)c1ccccc1,-6.4,6.4,27.7,-2.1
Cc1cc(NO)c(C(C)C)cc1N=O,-3.0,·,-17.5,·
[O-][n+]1c2c(c3c4non(O)c4ccc31)CCCC2,-13.6,81.7*,5.5,31.2*
O=c1cc(-c2ccccc2)n(S(=O)(=O)c2ccccc2)o1,2.5,13.8,79.6*,4.6
CCn1ncc(Br)c1C(=O)Nc1ccc(C(=O)OC(C)C)cc1,-16.6,5.0,-36.3,-7.4
Cc1cccc(NC(=O)c2cccc(NS(=O)(=O)c3ccc(Cl)cc3)c2)c1,-12.1,-7.2,-44.9,-2.0
CCCCCCCCC/C(=N\O)c1ccccn1,-28.4,29.7,99.6*,3.6
c1ccc(-c2ccc(-c3ccccn3)nn2)nc1,-9.8,1.7,68.0*,-5.5
Cc1nc2ccc(S(=O)(=O)c3ccc4nc(C)[nH]c4c3)cc2[nH]1,-7.4,3.4,-28.0,6.7
CCC(=O)N1CCN(c2ccc(NC(=O)c3cc4ccccc4o3)cc2Cl)CC1,-14.1,37.9*,-38.4,5.9
CC(=O)OC1(C(F)(F)F)Oc2ccccc2NC1=O (configuration not stated),-21.5,43.8*,-38.5,12.5
Cc1cccc(CN2CCC(CNC(=O)CCNC(=O)Cn3ccc4ccccc4c3=O)CC2)c1,-6.9,-2.6,-5.6,-0.3
CCN(CC)Cc1nc2c(c(=O)[nH]1)C1(CCCCC1)Cc1ccccc1-2,-7.0,31.5*,-55.7,4.3
COc1cccc(NC2c3ccccc3C(=O)N2Cc2ccco2)c1 (configuration not stated),-8.3,8.7,-6.0,-3.7
CC(=O)N1c2ccccc2C2(O)N=C(C)SC12 (configuration not stated),3.6,·,62.0*,·
NS(=O)(=O)c1cccnc1Nc1c(Cl)cccc1Cl,2.5,31.9*,-67.8,-6.7
COc1ccc(S(=O)(=O)n2oc(=O)cc2-c2ccccc2)cc1OC,18.3,6.5,56.9*,-8.0
CCOC(=O)C(Oc1ccc(=O)n(-c2ccccc2)n1)C(C)=O (configuration not stated),-7.6,7.1,13.1,1.4
N#C/C(=C/c1ccc(Sc2nc3ccccc3[nH]2)o1)c1cccc(F)c1,-5.3,54.7*,-20.3,1.8
Cc1cc([N+](=O)[O-])ccc1NC(=S)NC(=O)Cc1ccccc1,-10.3,30.1*,-33.4,-8.0
SMILES,Yeast lifespan up,PostGolgi ctrl,BB579 growth dn,PostGolgi yeast
Cc1cc2n(n1)C(c1c[nH]c3ccccc13)Nc1ccccc1-2 (configuration not stated),-28.3,55.4*,-25.1,10.9
CCCCCCCCC(=O)N/N=C/c1ccccn1,-25.6,20.2,-23.6,-2.9
CC1(C)CC(=O)c2cc(C(=O)Nn3cnnc3)c(=O)n(-c3ccccc3)c2C1,6.3,1.4,-73.9,18.7
COc1ccc(OC)c(-c2cc(C(=O)N3CCN(c4ccccc4)CC3)no2)c1,-8.4,32.9*,-81.6,-8.2
CCOC(=O)C(NC(=O)c1ccccc1OCC)(Nc1ncccn1)C(F)(F)F (configuration not stated),-1.8,22.9,-33.6,1.7
O=C(Nc1nc2ccccc2s1)C1CC(=O)N(c2ccc(Br)cc2)C1 (configuration not stated),-5.8,46.2*,4.9,-9.2
